OX1R antag-1 = antagonists of human orexin 1 receptor (OX1R). hit rate 1.8% among 330,000. inhibition, % at 6.6 µM. OX1R-expressing cells, FRET antagonist read-out; in the data active = inhibition mostly above about 38%, no sharp cut-off; inactive = mostly below about 40%;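 note: 0% = agonist challenge alone and 100% = reference antagonist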
TAAR1 ag = agonists of human TAAR1; Q96RJ0; CHO RD-HGA16 TAAR1, Fluo-8 calcium fluorescence; vehicle wells 0%, saturating PEA agonist 100%; activation, % at 3 µM; hit rate 0.99% among 360,000;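 active = activation above the mean activation of all test compounds in the run plus 3 SD, cut at about 38% in these data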
Target sequence (Q96RJ0 whole entry, looked up): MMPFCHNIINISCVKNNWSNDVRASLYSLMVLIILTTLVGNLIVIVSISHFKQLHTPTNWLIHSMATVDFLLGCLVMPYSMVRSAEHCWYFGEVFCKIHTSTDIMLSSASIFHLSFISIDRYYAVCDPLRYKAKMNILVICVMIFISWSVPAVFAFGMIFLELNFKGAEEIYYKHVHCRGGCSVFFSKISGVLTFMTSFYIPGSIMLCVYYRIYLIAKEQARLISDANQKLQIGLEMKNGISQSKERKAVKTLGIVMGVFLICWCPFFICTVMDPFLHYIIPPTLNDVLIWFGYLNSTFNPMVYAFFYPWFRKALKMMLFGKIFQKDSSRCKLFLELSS
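System: CHO RD-HGA16 cells carrying human TAAR1 plus Gα16; Incubation: 17-24 h seeding, 75 min 37 °C dye, 30 min RT; Measured by: Fluo-8 fluorescence, 5 s baseline then 140 s kinetic read; Control set: DMSO and PEA EC100; Replication: single well for each compound.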
OX1R antag-2 = blocks the human orexin 1 receptor. inhibition, % at 5 µM. hit rate 0.43% among 330,000. CHO/OX1R cells, Fluo-8 calcium fluorescence, orexin A. O43613;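 active = inhibition above its plate's threshold, mean inhibition of all tested compounds on the plate plus 3 SD, cut at about 37% in these data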;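 note: 0% = orexin A challenge wells and 100% = SB-334867-A antagonist wells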
CHO parental Ca = counter-screen: ATP calcium response change in parental CHO cells; parental CHO-K1, ATP-induced calcium, Fluo-8 fluorescence; hit rate 0.63% among 330,000; inhibition, % at 5.6 µM;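 active = inhibition above that plate's mean sample inhibition plus 3 SD, cut at about 26% in these data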;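 note: 0% = ATP-challenged DMSO wells and 100% = DMSO wells without ATP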
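Test system: untransfected parental CHO cell line; also added: ATP stimulus; dosing: 5.6 µM, single dose; signal: calcium-sensitive Fluo-8 fluorescence; measure: percent inhibition of ATP-evoked calcium rise, normalized to controls; benchmarks: low control ATP plus DMSO, high control DMSO only; replication: one well per compound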
TAAR1 antagonist = human TAAR1 antagonism; Q96RJ0; CHO RD-HGA16 TAAR1, Fluo-8 calcium fluorescence, antagonist; inhibition, % at 3 µM; hit rate 1.5% among 360,000; AID 624466;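 active = inhibition above a per-plate cutoff, the mean inhibition of test compounds on that plate plus 3 SD, cut at about 49% in these data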;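 note: 0% = DMSO plus EC80 beta-PEA response and 100% = DMSO alone without agonist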
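Test system: CHO RD-HGA16 cells bearing hTAAR1 | Reagent: β-PEA, EC80 | Compound dosing: 3 µM, single point | Schedule: Dye loading 75 min at 37 °C, then 30 min room temperature | Signal: Calcium fluorescence with Fluo-8 | Evaluation: Percent inhibition of PEA-evoked calcium signal, max/basal emission ratio | Control set: DMSO-only wells and EC80 β-PEA-stimulated wells | Repeats: Singlicate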
* hit, by the source's call. A selection: hits, their analogues and other compounds. The true share with any hit is near 3.9%.

Screening C[C@@H]1CN(c2ccc(N3CCNC[C@@H]3C)cc2C#N)CCN1Cc1ccccc1 returned TAAR1 ag 4 and TAAR1 antagonist -1.
CC(=O)Nc1ccc(NC(=O)COC(=O)C2(c3ccc(Cl)cc3)CCCC2)cc1 was read as OX1R antag-1 17, TAAR1 ag 39*, OX1R antag-2 -12, CHO parental Ca -4 and TAAR1 antagonist 49*.
Screening Cc1nc2ccccc2c(N)c1C(=O)/C=C/c1ccccc1 returned OX1R antag-1 28, TAAR1 ag 41*, OX1R antag-2 -15, CHO parental Ca -5 and TAAR1 antagonist 8.
COc1ccc(Cc2c(C(C)(C)C)nc3c(C)cc(Br)cn23)c(C)c1 was read as TAAR1 ag 2 and TAAR1 antagonist -15.
Screening CCOC(=O)c1sc(NC(=O)Nc2ccc(Cl)cc2)cc1C returned OX1R antag-1 86*, TAAR1 ag 13, OX1R antag-2 67*, CHO parental Ca 79* and TAAR1 antagonist 82*.
For Cc1nc(SCc2nc3ccccc3[nH]2)c2oc3cc(Br)ccc3c2n1 the results were OX1R antag-1 48*, TAAR1 ag 10, OX1R antag-2 27, CHO parental Ca -11 and TAAR1 antagonist 42.
O=C(NC1CCCC1)C(c1ccsc1)N(Cc1ccccc1)C(=O)Cc1cccs1 (stereo not given) was read as OX1R antag-1 13, TAAR1 ag 6, OX1R antag-2 4, CHO parental Ca -34 and TAAR1 antagonist 52*.
COc1ccc(S(=O)(=O)NCc2ccc(C(=O)NCCCN3CC(C)CC(C)C3)cc2)cc1 (stereo not given) was read as OX1R antag-1 5, TAAR1 ag 1, OX1R antag-2 -15, CHO parental Ca -11 and TAAR1 antagonist -24.
COc1ccc(N(C)S(=O)(=O)c2cccc(C(=O)N(C)Cc3ccc(C)o3)c2)cc1 was read as OX1R antag-1 4, TAAR1 ag 9, OX1R antag-2 -2, CHO parental Ca -20 and TAAR1 antagonist 4.
CC1(Cc2ccc(C(F)(F)F)o2)C(=O)Nc2cc(-c3ccc(F)cc3F)ccc21 (stereo not given) was read as TAAR1 ag 19 and TAAR1 antagonist -2.
For COc1cc(N(C)C)ccc1[C@]1(O)C(=O)N(C)c2ccc(Br)cc21 the results were TAAR1 ag 3 and TAAR1 antagonist 0.
`COc1ccc(N/C=C2\CCc3ccccc3C2=O)cc1` gave OX1R antag-1 39*, TAAR1 ag 9, OX1R antag-2 -34, CHO parental Ca 3 and TAAR1 antagonist 12.
For O=C(CN1C(=O)NC2(CCc3ccccc32)C1=O)Nc1ccc(Cl)cc1F (stereo not given) the results were TAAR1 ag 4 and TAAR1 antagonist 0.
Screening COc1cc(OC)c(-c2c3cc(O)c(=O)cc-3oc3cc(O)c(O)cc23)cc1OC returned OX1R antag-1 17, TAAR1 ag 367*, OX1R antag-2 105*, CHO parental Ca 74* and TAAR1 antagonist 71*.
Cc1nnsc1C(=O)NC1CCCc2c1cnn2-c1ccccc1F (stereo not given) was read as OX1R antag-1 15, TAAR1 ag 3, OX1R antag-2 -2, CHO parental Ca 6 and TAAR1 antagonist 3.
CCOC(=O)C1(Cc2cccc(F)c2)CCN(C2CCOCC2)CC1 was read as OX1R antag-1 20, TAAR1 ag 13, OX1R antag-2 -16, CHO parental Ca -14 and TAAR1 antagonist 4.
`O=C(c1ccc(COc2ccc(Cl)cc2)o1)N1CCN(Cc2ccc3c(c2)OCO3)CC1` gave OX1R antag-1 15, TAAR1 ag 6, OX1R antag-2 19, CHO parental Ca 9 and TAAR1 antagonist 52*.
For Cc1ccc(CCN2CC(C(=O)NC3CCC(C)CC3)CC2=O)cc1 (stereo not given) the results were TAAR1 ag -1 and TAAR1 antagonist 4.
N#Cc1nc(-c2ccc(OCc3ccccc3)cc2)oc1NCc1cccnc1 was read as OX1R antag-1 61, TAAR1 ag 0, OX1R antag-2 45*, CHO parental Ca 54* and TAAR1 antagonist 6.
O=C(N[C@H](C(=O)N1CCC[C@H]1C(=O)NC1CCCC1)C1CCCCC1)c1ccc(Cl)c(Cl)c1 was read as TAAR1 ag -3 and TAAR1 antagonist -16.
O=C(Nc1ccccc1)Nc1cc(Cl)cc(Cl)c1 was read as OX1R antag-1 84*, TAAR1 ag 6, OX1R antag-2 65*, CHO parental Ca 54* and TAAR1 antagonist 20.
`CCOC(=O)c1nn(-c2cccc(OC)c2)c(-c2ccccc2)c1C(=O)c1ccccc1` gave OX1R antag-1 55*, TAAR1 ag 0, OX1R antag-2 2, CHO parental Ca -15 and TAAR1 antagonist 56*.
O=C(NC1CCCCC1)c1cccc(NC(=O)c2ccccc2Cl)c1 was read as TAAR1 ag 5 and TAAR1 antagonist 3.
CSc1nc2c(c(-c3ccc(O)cc3)c1C#N)CCC2 was read as OX1R antag-1 38, TAAR1 ag -2, OX1R antag-2 9, CHO parental Ca 48* and TAAR1 antagonist 4.
Screening CCc1cc2c(-c3ccccc3)cc(=O)oc2cc1OC(C)C(C)=O (stereo not given) returned OX1R antag-1 9, TAAR1 ag 17, OX1R antag-2 -25, CHO parental Ca -3 and TAAR1 antagonist 50*.
`COc1cc(/C=C(\C#N)c2nc3ccccc3[nH]2)ccc1OC(=O)c1ccco1` gave OX1R antag-1 71*, TAAR1 ag 11, OX1R antag-2 14, CHO parental Ca 2 and TAAR1 antagonist 18.
Screening COC(=O)C1=NNC2(c3ccc(Cl)cc3)C(=O)N(c3ccccc3)C(=O)C12 (stereo not given) returned OX1R antag-1 10, TAAR1 ag 12, OX1R antag-2 -16, CHO parental Ca -15 and TAAR1 antagonist 23.
O=C(c1cc(COc2cccc(C(F)(F)F)c2)on1)N1CCC(Oc2cccnc2)CC1 was read as OX1R antag-1 6, TAAR1 ag 6, OX1R antag-2 11, CHO parental Ca 39* and TAAR1 antagonist 33.
CCOC(=O)c1cnc(-n2nc(C)cc2C)nc1NC1CCCC1 was read as OX1R antag-1 14, TAAR1 ag 14, OX1R antag-2 59*, CHO parental Ca 43* and TAAR1 antagonist 28.
O=C(CN1C(=O)c2ccc([N+](=O)[O-])cc2C1=O)Nc1ccccc1N1CCCC1 was read as OX1R antag-1 52*, TAAR1 ag 2, OX1R antag-2 1, CHO parental Ca -1 and TAAR1 antagonist 0.
`Cc1cc(C(=O)CN2C(=O)NC3(CCCc4sccc43)C2=O)c(C)n1-c1ccc(Cl)cc1` (stereo not given) gave OX1R antag-1 50*, TAAR1 ag 3, OX1R antag-2 4, CHO parental Ca -10 and TAAR1 antagonist -4.

Screening data as filed in PubChem.
